From ChEMBL document CHEMBL1777776, “Identification of 2-mercaptohexanoic acids as dual inhibitors of 5-lipoxygenase and microsomal prostaglandin E₂ synthase-1” (Bioorg Med Chem, 2011)
Activity calls are given as the source filed them. The rule behind the calls is not given here.

Assays:
[1] = target: T1, Polyunsaturated fatty acid 5-lipoxygenase (Homo sapiens, UniProt P09917); experiment: Inhibition of human recombinant 5-lipoxygenase expressed in Escherichia coli BL21 assessed as enzyme product formation using arachidonic acid as substrate after 10 mins by RP-HPLC analysis
T1 sequence (P09917 whole entry): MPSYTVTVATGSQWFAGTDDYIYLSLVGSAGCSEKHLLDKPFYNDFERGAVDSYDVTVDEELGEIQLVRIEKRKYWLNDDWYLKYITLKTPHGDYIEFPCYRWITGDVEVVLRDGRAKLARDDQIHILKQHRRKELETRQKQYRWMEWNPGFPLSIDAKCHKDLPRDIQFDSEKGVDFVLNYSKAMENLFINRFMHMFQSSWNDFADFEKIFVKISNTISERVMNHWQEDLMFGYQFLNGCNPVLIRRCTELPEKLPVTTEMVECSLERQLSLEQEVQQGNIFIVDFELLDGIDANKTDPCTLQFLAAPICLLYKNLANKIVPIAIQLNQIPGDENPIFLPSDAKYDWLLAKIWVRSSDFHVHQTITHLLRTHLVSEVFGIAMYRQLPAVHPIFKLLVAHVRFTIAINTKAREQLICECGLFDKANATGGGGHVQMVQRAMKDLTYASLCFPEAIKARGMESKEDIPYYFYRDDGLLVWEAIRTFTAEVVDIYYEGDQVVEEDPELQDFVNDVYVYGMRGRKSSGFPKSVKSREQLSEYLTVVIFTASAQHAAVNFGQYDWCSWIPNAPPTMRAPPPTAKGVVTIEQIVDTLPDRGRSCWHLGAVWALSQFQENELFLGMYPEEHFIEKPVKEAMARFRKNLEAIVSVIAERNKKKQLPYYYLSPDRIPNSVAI
Method in brief: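 Human 5-LO expressed in E. coli BL21 (pT3-5LO), affinity-purified and used at once. 0.5 µg enzyme in 1 ml PBS/EDTA with 1 mM ATP preincubated with compound 5–10 min at 4 °C, then warmed 30 s at 37 °C. Reaction started with 2 mM CaCl₂ and AA (routinely 20 µM), with or without 1 µM 13(S)-HpODE. Run 10 min at 37 °C, stopped with ice-cold methanol, products analysed by HPLC. Washout: 10-fold dilution (10 to 1 µM).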

[2] = target: T2, Polyunsaturated fatty acid 5-lipoxygenase (Homo sapiens) (UniProt P09917); experiment: Inhibition of 5-lipoxygenase in LPS/fMLP-stimulated human PMNL assessed as enzyme product formation preincubated 15 mins by ELISA analysis; conditions: in the assay text read “10 mins” for “15 mins”
T2 sequence (whole entry): T1 sequence (P09917 whole entry)
Method in brief: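 Human PMNL in PBS/glucose primed with 1 µg/ml LPS for 10 min at 37 °C, then 0.3 U/ml adenosine deaminase added. After another 10 min, cells given compound (0.3–10 µM) for 10 min, then stimulated with 1 µM fMLP. LTB₄ measured by ELISA.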

Prostaglandin E synthase = target: T3, Prostaglandin E synthase (Homo sapiens, UniProt O14684); experiment: Inhibition of mPGES-1 in human IL-1beta-stimulated A549 cell microsomes assessed as reduction of PGE2 formation from PGH2 after 15 mins; parameters: species or system Microsome
T3 sequence (O14684 whole entry): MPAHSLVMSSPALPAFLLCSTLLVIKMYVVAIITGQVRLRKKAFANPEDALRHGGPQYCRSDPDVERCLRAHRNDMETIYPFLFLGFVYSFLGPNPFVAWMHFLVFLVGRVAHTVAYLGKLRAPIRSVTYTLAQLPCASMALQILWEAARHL
Method in brief: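 Microsomes from A549 cells stimulated 72 h with IL-1β (1 ng/ml), diluted to 50 µg/ml in 0.1 M potassium phosphate pH 7.4 with 2.5 mM glutathione. Preincubated with compound (1% DMSO final) 15 min at 4 °C. Reaction started with 20 µM PGH₂, run 1 min at 4 °C, stopped with FeCl₂/citric acid containing 11β-PGE₂; PGE₂ quantified. Mean of n = 3–5.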

A549 = experiment: Cytotoxicity against human A549 cells assessed as cell viability at 10 uM after 16 hrs by MTT assay; type: cell-based; conditions: a549, 5 h, in the assay text read “5 hrs” for “16 hrs”
Method in brief: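 A549 cells plated at 4 × 10⁴ cells per well, incubated 16 h at 37 °C, 5% CO₂, then exposed to 10 µM compound or DMSO (≤0.3% final) for 5 h. MTT added for 4 h, formazan solubilized with SDS in 20 mM HCl, absorbance at 595 nm read relative to vehicle-treated cells.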

IC50 [1]: 3500 nM
inhibition [2]: Active
IC50 (Prostaglandin E synthase): 2200 nM
SMILES: CCCCC(Sc1ccc(OCCCOc2ccc(-c3ccccc3)cc2)cc1)C(=O)O (centres undefined)
Activity (A549): Non-toxic
